Activity calls are given as the source filed them. The rule behind the calls is not given here.
Legend:
Liver microsomes = experiment: Metabolic stability in rat liver microsomes; assay type: ADME, Microsome
How it was run: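 Rat liver microsomes (1 mg/ml protein) with 4µM compound in 50mM phosphate pH 7.2. Pre-incubated 5 min at 37.5 °C, then started with 2mM NADPH and run 1 h. Samples taken every 15 min, quenched in methanol with internal standard, analyzed by LC-MS. Duplicate runs alongside two control compounds of known half-life. Half-life reported.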

MDA-MB-231 = experiment: Growth inhibition of human MDA-MB-231 cells after 72 hrs by ATPlite assay; assay type: functional; details: MDA-MB-231, 72 h
How it was run: (§1)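 Cells seeded at about 3000 per well, grown 24 h, then given fresh medium and test compound in triplicate at 0.5 to 100µM in DMSO (0.5% final). Exposure 72 h at 37 °C, 5% CO₂. Viability measured by ATPlite luminescence and normalized to DMSO-treated controls. GI50 obtained by curve fitting. HeLa cultured in DMEM/10% FBS; MCF7, MDA-MB-231 and PC3 cultured in RPMI+GlutaMAX/10% FBS.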

[1] = biological target: Misshapen-like kinase 1 (Homo sapiens) (UniProt Q8N4C8); experiment: Inhibition of MINK1 at 10 uM
HeLa = experiment: Growth inhibition of human HeLa cells after 72 hrs by ATPlite assay; assay type: functional; how it was run: as §1
[2] = biological target: Leucine-rich repeat serine/threonine-protein kinase 2 (Homo sapiens) (UniProt Q5S007); experiment: Inhibition of LRKK2 at 10 uM
Chain of Leucine-rich repeat serine/threonine-protein kinase 2 (Homo sapiens) (Q5S007 whole entry): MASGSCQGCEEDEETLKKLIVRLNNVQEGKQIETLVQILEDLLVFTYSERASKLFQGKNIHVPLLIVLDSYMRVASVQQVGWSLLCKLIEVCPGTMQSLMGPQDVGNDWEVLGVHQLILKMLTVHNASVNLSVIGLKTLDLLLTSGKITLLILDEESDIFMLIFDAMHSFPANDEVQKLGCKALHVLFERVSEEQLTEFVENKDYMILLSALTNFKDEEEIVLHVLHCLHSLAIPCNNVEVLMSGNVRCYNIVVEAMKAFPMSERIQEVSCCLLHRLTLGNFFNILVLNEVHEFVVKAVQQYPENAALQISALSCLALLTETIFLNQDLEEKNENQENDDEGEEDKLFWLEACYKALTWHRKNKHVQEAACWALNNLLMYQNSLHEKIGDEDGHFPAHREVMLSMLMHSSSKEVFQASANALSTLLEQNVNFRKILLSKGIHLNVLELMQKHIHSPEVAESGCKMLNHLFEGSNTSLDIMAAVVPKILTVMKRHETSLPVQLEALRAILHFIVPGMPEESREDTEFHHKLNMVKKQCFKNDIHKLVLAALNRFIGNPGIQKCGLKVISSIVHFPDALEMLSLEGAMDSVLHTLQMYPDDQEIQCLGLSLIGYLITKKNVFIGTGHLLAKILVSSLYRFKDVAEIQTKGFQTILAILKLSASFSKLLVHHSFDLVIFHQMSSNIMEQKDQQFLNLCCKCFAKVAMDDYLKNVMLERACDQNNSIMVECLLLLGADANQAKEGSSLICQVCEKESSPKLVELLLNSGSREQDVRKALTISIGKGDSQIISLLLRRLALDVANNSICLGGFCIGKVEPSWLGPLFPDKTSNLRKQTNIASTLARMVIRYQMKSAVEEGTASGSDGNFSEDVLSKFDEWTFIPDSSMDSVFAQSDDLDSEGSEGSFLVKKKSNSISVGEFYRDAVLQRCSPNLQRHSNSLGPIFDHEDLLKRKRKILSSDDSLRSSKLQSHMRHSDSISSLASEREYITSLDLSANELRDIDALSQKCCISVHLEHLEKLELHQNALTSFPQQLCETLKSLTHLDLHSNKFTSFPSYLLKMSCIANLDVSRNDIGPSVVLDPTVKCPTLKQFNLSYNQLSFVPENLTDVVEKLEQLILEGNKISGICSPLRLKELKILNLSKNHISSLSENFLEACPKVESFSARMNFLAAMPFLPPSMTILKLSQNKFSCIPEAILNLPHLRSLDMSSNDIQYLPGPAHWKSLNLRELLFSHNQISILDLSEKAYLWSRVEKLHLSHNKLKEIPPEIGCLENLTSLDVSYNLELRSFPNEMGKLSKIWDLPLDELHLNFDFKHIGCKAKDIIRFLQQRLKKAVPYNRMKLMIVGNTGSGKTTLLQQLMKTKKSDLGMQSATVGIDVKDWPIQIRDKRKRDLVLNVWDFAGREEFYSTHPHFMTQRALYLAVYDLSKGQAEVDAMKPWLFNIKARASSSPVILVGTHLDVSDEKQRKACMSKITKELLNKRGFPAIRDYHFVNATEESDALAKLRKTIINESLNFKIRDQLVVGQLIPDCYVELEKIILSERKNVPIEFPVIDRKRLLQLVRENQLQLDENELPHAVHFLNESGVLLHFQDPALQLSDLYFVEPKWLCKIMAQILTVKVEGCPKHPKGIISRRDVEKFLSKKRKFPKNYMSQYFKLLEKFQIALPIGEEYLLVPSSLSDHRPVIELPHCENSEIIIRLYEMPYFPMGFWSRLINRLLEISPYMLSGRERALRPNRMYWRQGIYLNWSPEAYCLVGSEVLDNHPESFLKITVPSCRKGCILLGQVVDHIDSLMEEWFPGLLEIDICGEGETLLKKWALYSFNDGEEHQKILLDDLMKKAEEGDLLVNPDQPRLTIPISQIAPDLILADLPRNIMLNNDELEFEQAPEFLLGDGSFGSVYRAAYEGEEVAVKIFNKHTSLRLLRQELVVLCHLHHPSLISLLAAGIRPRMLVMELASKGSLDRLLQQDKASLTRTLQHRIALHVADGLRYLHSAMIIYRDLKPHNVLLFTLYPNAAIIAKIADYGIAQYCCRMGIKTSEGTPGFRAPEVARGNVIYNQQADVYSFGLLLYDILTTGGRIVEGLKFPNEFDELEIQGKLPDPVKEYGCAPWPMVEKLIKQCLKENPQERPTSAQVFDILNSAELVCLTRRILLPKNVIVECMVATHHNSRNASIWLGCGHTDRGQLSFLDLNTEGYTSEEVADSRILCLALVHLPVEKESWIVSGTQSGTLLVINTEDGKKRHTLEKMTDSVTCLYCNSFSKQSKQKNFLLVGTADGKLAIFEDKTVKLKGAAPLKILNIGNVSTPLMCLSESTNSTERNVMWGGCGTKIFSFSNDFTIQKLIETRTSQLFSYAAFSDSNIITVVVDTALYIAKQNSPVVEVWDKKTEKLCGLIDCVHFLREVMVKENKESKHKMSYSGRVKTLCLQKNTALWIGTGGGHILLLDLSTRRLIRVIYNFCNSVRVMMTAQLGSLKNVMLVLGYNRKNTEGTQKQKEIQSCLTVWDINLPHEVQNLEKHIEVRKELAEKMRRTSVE

[3] = biological target: Inhibitor of nuclear factor kappa-B kinase subunit alpha (Homo sapiens) (UniProt O15111); experiment: Inhibition of IKKalpha at 10 uM
Chain of Inhibitor of nuclear factor kappa-B kinase subunit alpha (Homo sapiens) (O15111 whole entry): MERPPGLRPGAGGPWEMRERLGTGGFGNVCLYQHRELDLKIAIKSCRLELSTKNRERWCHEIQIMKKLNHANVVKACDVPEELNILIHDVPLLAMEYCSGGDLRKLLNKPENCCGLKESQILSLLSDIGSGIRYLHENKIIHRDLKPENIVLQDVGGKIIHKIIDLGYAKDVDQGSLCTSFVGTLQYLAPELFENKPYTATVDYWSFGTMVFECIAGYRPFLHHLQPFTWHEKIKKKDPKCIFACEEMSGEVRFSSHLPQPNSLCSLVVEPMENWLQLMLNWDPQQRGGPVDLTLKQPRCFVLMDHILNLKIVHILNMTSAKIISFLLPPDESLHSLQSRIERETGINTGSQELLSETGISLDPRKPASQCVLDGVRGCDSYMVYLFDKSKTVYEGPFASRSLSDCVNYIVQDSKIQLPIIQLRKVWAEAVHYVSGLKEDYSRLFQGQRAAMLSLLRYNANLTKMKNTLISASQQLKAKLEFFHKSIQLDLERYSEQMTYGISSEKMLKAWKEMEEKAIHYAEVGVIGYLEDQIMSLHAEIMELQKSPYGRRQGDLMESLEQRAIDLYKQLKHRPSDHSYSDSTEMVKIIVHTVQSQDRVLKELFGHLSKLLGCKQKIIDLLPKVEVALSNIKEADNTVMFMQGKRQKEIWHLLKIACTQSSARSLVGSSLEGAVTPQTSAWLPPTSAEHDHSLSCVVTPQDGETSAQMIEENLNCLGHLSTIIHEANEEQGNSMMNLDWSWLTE

[4] = biological target: Tyrosine-protein kinase SYK (Homo sapiens) (UniProt P43405); experiment: Inhibition of SYK at 10 uM
[5] = biological target: T1, 3-phosphoinositide-dependent protein kinase 1 (Homo sapiens, UniProt O15530); experiment: Inhibition of PDK1 by Z'-LYTE kinase activity assay
T1 sequence (O15530 whole entry): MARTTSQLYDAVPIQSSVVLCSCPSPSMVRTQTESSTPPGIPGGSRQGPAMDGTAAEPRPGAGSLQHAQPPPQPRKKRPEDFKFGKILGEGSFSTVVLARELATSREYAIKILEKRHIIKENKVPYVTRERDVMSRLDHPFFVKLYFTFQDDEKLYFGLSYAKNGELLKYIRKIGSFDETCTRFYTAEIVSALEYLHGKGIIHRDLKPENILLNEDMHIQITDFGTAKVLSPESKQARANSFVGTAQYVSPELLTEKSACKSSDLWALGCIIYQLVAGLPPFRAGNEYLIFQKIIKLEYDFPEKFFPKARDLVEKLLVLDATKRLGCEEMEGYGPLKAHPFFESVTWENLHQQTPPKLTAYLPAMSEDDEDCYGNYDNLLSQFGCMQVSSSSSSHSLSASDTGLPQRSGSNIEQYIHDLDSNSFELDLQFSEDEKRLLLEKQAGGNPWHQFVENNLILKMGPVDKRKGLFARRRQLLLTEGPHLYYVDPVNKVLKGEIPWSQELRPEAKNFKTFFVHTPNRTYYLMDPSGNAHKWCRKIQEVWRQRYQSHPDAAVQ

[6] = biological target: Interleukin-1 receptor-associated kinase 1 (Homo sapiens) (UniProt P51617); experiment: Inhibition of IRAK1 at 10 uM
[7] = biological target: MAP/microtubule affinity-regulating kinase 4 (Homo sapiens) (UniProt Q96L34); experiment: Inhibition of MARK4 at 10 uM
[8] = biological target: Mitogen-activated protein kinase kinase kinase kinase 4 (Homo sapiens) (UniProt O95819); experiment: Inhibition of MAP4K4 at 10 uM
PC-3 = experiment: Growth inhibition of human PC3 cells after 72 hrs by ATPlite assay; assay type: functional; details: PC-3, 72 h; how it was run: as §1
[9] = system: Platelet-derived growth factor receptor alpha (Homo sapiens), P16234 [V561D]; experiment: Inhibition of PDGFRA V561D mutant at 10 uM
[10] = system: Leucine-rich repeat serine/threonine-protein kinase 2 (Homo sapiens), Q5S007 [G2019S]; experiment: Inhibition of LRKK2 G2019S mutant at 10 uM
Chain of Leucine-rich repeat serine/threonine-protein kinase 2 (Homo sapiens), Q5S007 [G2019S] (Q5S007 whole entry G2019S): as the sequence (Q5S007 whole entry) above, with G2019S counted along it

[11] = biological target: High affinity nerve growth factor receptor (Homo sapiens) (UniProt P04629); experiment: Inhibition of NTRK1 at 10 uM
Chain of High affinity nerve growth factor receptor (Homo sapiens) (P04629 33-796 limits assumed): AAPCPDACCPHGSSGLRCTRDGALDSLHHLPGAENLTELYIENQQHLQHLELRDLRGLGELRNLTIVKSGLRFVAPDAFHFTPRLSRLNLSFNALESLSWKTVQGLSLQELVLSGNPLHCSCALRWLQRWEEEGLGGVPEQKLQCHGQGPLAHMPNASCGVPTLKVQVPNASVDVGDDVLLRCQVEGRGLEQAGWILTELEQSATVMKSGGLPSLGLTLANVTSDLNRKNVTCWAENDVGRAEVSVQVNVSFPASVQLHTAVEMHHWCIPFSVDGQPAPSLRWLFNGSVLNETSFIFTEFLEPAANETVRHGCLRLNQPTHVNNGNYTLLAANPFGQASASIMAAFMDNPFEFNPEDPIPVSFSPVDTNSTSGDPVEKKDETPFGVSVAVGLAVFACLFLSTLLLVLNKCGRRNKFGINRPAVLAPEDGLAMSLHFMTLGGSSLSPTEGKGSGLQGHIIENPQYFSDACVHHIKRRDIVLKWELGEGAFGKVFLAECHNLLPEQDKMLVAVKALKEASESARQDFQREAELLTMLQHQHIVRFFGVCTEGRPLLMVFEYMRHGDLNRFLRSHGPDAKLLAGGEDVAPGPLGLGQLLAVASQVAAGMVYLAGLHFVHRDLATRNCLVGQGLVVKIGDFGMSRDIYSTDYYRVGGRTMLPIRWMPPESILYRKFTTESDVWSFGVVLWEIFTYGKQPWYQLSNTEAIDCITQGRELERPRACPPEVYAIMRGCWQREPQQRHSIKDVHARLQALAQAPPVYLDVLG

[12] = biological target: NUAK family SNF1-like kinase 1 (Homo sapiens) (UniProt O60285); experiment: Inhibition of NUAK1 at 10 uM
[13] = biological target: RAC-alpha serine/threonine-protein kinase (Homo sapiens) (UniProt P31749); experiment: Inhibition of AKT1 by biochemical assay
Chain of RAC-alpha serine/threonine-protein kinase (Homo sapiens) (P31749 whole entry): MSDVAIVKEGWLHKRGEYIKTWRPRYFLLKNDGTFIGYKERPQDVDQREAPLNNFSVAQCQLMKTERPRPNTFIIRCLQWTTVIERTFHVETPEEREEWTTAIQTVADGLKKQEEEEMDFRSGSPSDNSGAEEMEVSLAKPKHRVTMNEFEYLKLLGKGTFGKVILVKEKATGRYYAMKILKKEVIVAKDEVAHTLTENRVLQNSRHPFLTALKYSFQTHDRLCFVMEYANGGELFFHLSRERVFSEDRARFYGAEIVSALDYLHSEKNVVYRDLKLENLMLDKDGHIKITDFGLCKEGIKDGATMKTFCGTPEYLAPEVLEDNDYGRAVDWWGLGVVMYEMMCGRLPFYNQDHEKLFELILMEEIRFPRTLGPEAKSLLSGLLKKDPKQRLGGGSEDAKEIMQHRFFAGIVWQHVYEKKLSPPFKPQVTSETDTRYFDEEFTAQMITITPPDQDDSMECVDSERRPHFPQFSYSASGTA

C(#Cc1n[nH]c2ccccc12)c1ccncc1
t1/2 (Liver microsomes): 35 min | GI50 (MDA-MB-231): 7.84 µM | inhibition [1]: > 50% | GI50 (HeLa): 2.53 µM | inhibition [2]: > 50% | inhibition [3]: > 50% | inhibition [4]: > 50% | IC50 [5]: 3.87 µM | inhibition [6]: > 50% | inhibition [7]: > 50% | inhibition [8]: > 50% | GI50 (PC-3): 2.43 µM | inhibition [9]: > 50% | inhibition [10]: > 50% | inhibition [11]: > 50% | inhibition [12]: > 50% | inhibition [13]: inactive

Source: ChEMBL document CHEMBL1629532, “Design, synthesis, and structure-activity relationships of 3-ethynyl-1H-indazoles as inhibitors of the phosphatidylinositol 3-kinase signaling pathway” (J Med Chem, 2010)
